Data: ChEMBL document CHEMBL1132373, “Synthesis, opioid receptor binding, and biological activities of naltrexone-derived pyrido- and pyrimidomorphinans” (J Med Chem, 1999)
pIC50, pKi: −log10 of the molar value.

Experiments:
[1] = target: Opioid receptors; mu & delta (Rattus norvegicus) (UniProt P33533+P33535); assay: Selectivity ratio of binding affinity towards mu to delta receptors of rat brain membranes; assay type: cell membranes; conditions: Membrane
Cavia porcellus [2] = organism: Cavia porcellus; assay: Inhibition of contraction (agonistic activity) of guinea pig ileum(GPI) at 1 uM concentration.; assay type: functional; conditions: for pIC50: Cavia porcellus, Ileum
Summary of the method: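 Guinea pig ileum longitudinal muscle strips, 37 °C oxygenated Krebs, 1 g tension, 0.1 Hz, 0.4 ms pulses, supramaximal voltage.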

Mus musculus = organism: Mus musculus; assay: Inhibition of contraction (agonistic activity) of mouse vas deferens (MVD) at 1 uM concentration.; assay type: functional; conditions: for pIC50: Mus musculus
[3] = target: Delta-type opioid receptor (Mus musculus) (UniProt P32300); assay: Antagonist potency against delta opioid receptor in mouse vas deferens (MVD) using DPDPE; assay type: functional, tissue-based
Chain of Delta-type opioid receptor (Mus musculus) (P32300 whole entry): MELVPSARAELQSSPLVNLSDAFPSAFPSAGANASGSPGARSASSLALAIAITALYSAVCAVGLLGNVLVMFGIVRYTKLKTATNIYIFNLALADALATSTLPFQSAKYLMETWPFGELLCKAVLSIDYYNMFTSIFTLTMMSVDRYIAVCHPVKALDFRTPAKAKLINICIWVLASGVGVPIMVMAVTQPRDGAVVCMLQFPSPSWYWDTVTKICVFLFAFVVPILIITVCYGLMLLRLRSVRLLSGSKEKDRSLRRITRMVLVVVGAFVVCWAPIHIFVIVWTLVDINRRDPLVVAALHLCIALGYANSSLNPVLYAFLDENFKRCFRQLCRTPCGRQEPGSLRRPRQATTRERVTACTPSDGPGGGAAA
Summary of the method: (§1)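 Vas deferens from male ICR mice (25-40 g) in 37 °C oxygenated magnesium-free Krebs, 0.5 g tension, field-stimulated 0.1 Hz, 2-ms pulses. Compound 1 µM for 30 min, washout 30 min, cumulative DPDPE curve repeated. Ke = [antagonist]/(IC50 ratio - 1); IC50 from 2-4 tissues, n ≥ 3, nonlinear least squares.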

[4] = target: Delta-type opioid receptor (Mus musculus) (UniProt P32300); assay: (§2) Antagonist potency measured as Ke = [antagonist]/(IC50 ratio-1) against delta opioid receptor from mouse vas deferens (MVD) using DPDPE; assay type: functional; summary of the method: as §1
[5] = target: Mu-type opioid receptor (Cavia porcellus) (UniProt P97266); assay: Antagonist potency against mu opioid receptor in guinea pig ileum (GPI) using […]; assay type: functional, tissue-based
Chain of Mu-type opioid receptor (Cavia porcellus) (P97266 whole entry): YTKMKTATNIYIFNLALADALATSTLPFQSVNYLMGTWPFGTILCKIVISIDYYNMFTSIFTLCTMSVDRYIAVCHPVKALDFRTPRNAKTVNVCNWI
Summary of the method: (§3)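 Longitudinal muscle-myenteric plexus strips from male Hartley guinea pigs (250-500 g), 37 °C oxygenated Krebs, 1 g tension, 0.1 Hz, 0.4 ms pulses. Preincubated 30 min with 1 µM compound, washed 30 min, cumulative PL-017 curve repeated. Ke = [antagonist]/(IC50 ratio - 1); IC50 from 2-4 tissues.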

[6] = target: Mu-type opioid receptor (Cavia porcellus) (UniProt P97266); assay: Opioid antagonist potency against […] mu-opioid receptor from guinea pig ileum(GPI).; assay type: functional, tissue-based; summary of the method: as §3
Cavia porcellus [7] = organism: Cavia porcellus; assay: Selectivity ratio of binding affinity towards mu of […] preparations; assay type: tissue-based
[8] = target: Kappa-type opioid receptor (Cavia porcellus, UniProt P41144); assay: Binding affinity for Opioid receptor kappa 1 was determined by inhibition of binding of [3H]U-69593 (1.2-2.2 nM) to guinea pig brain membranes; parameters: species or system Membrane
Chain of Kappa-type opioid receptor (P41144 whole entry): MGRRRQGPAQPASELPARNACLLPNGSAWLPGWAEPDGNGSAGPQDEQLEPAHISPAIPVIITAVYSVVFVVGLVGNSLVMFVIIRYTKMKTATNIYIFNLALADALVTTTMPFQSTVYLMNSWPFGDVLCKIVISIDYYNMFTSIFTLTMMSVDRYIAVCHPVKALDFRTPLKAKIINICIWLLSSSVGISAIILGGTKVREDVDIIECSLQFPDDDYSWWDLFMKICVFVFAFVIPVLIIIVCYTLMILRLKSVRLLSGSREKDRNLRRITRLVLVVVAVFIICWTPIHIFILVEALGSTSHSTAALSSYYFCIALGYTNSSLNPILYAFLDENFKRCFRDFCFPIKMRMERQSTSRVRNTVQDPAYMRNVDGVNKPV
Summary of the method: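 Guinea pig brain membranes prepared daily, washed twice at 30000g. [3H]U69,593 (2 nM) incubated 2 h at 25 °C in 50 mM Tris-HCl pH 7.4 with 1 µg/mL captopril and protease inhibitors. Nonspecific binding with 1 µM U69,593. 8-10 drug concentrations, twice; Ki = IC50/(1+[L]/Kd).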

Mu-type opioid receptor = Mu-type opioid receptor (Rattus norvegicus, UniProt P33535); assay: Binding affinity for Opioid receptor mu 1 was determined by inhibition of binding of [3H]DAMGO (1.4-3 nM) to rat brain membranes; assay type: cell membranes, Membrane
Chain of Mu-type opioid receptor (P33535 whole entry): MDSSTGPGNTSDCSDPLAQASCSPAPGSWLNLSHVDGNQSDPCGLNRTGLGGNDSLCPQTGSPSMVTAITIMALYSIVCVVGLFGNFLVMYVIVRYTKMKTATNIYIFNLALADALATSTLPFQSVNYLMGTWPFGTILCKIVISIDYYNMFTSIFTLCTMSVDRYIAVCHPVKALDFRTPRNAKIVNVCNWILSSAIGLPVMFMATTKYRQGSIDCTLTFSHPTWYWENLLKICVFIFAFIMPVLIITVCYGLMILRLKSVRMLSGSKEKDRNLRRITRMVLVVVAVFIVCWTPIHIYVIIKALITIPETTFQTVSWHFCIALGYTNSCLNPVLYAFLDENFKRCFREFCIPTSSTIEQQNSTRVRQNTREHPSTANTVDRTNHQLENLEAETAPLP
Summary of the method: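 Rat brain membranes prepared daily, washed twice at 30000g. Labelled with [3H]DAMGO (1-3 nM), 2 h at 25 °C in 50 mM Tris-HCl pH 7.4 plus protease inhibitor cocktail. Nonspecific binding with 20 µM levallorphan. Test drug at 8-10 concentrations, run twice; Ki from IC50 via Ki = IC50/(1+[L]/Kd).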

Cavia porcellus [9] = organism: Cavia porcellus; assay: Selectivity ratio of binding affinity towards kappa of guinea pig brain membrane to delta receptors of rat brain membranes; assay type: cell membranes
[10] = target: Delta-type opioid receptor (Rattus norvegicus, UniProt P33533); assay: Binding affinity for Opioid receptor delta 1 was determined by inhibition of binding of [3H]DADLE (1.3-2.0 nM) to rat brain membranes; assay type: cell membranes, Membrane
Chain of Delta-type opioid receptor (Rattus norvegicus, UniProt P33533) (P33533 whole entry): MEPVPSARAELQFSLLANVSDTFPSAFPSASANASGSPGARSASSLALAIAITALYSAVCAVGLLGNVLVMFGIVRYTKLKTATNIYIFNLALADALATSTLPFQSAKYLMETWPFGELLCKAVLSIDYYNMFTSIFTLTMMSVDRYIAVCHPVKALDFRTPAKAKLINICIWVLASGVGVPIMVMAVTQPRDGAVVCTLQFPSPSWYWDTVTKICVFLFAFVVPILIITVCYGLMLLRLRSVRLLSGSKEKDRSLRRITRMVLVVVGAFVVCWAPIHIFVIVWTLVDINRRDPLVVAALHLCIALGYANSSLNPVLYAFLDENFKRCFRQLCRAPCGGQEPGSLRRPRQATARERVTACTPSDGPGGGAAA
Summary of the method: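 Rat brain membranes prepared daily (homogenised in ice-cold 10 mM Tris-HCl pH 7.0, centrifuged twice at 30000g). [3H]DADLE (2 nM) incubated 2 h at 25 °C in 50 mM Tris-HCl pH 7.4 with 100 mM choline chloride, 3 mM MnCl2, 100 nM DAMGO blocking mu sites, protease inhibitors. Nonspecific: 20 µM levallorphan. 8-10 drug concentrations, duplicate; Ki = IC50/(1+[L]/Kd).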

[11] = target: Delta-type opioid receptor (Mus musculus, UniProt P32300); assay: as §2; assay type: functional; summary of the method: as §1
Chain of Delta-type opioid receptor (Mus musculus, UniProt P32300) (P32300 whole entry): as the sequence (P32300 whole entry) above

[12] = target: Delta-type opioid receptor (Mus musculus) (UniProt P32300)

Chain of Opioid receptors; mu & delta (Rattus norvegicus) (P33533 whole entry, looked up): as the sequence (P33533 whole entry) above
Chain of Opioid receptors; mu & delta (Rattus norvegicus) (P33535 whole entry, looked up): as the sequence (P33535 whole entry) above

Row | Structure (SMILES) | Selectivity ratio [1] | Percent inhibition of contraction at 1 uM (Cavia porcellus [2]) | Percent inhibition of contraction at 1 uM (Mus musculus) | IC50 ratio [3] | Ke [4] | IC50 ratio [5] | Ke [6] | Selectivity ratio (Cavia porcellus [7]) | pKi [8] | pKi (Mu-type opioid receptor) | Selectivity ratio (Cavia porcellus [9]) | pKi [10] | IC50 (Cavia porcellus [2]) | IC50 (Mus musculus) | pKi [11] | inhibition at 1 µM (Cavia porcellus [2]) | inhibition at 1 µM (Mus musculus) | Ke [12] | pIC50 (Cavia porcellus [2]) | pIC50 (Mus musculus)
1 | Oc1ccc2c3c1O[C@H]1c4ncnc(-c5ccccc5)c4C[C@@]4(O)[C@@H](C2)N(CC2CC2)CC[C@]314 | 1.5 | 17% | 15.4% | 4.3 | 300 nM | 5.9 | 204 nM | 0.7 | 6.67 | 6.46 | 0.9 | 6.64 |  |  |  |  |  |  |  | 
2 | Cc1nc(-c2ccccc2)c2c(n1)C1Oc3c(O)ccc4c3[C@@]13CCN(CC1CC1)[C@H](C4)[C@]3(O)C2 (some centres undefined) | 0.8 |  |  |  |  |  |  |  | 6.25 | 6.60 | 1.7 | 6.49 |  |  |  |  |  |  |  | 
3 | Oc1ccc2c3c1O[C@H]1c4nc(-c5ccccc5)nc(-c5ccccc5)c4C[C@@]4(O)[C@@H](C2)N(CC2CC2)CC[C@]314 | 3.4 |  |  | 7.63 | 150 nM | 2.8 | 560 nM | 3.7 | 5.60 | 5.93 | 7.4 | 6.46 |  |  |  |  |  |  |  | 
4 | Oc1ccc2c3c1O[C@H]1c4nc(Cc5ccccc5)nc(-c5ccccc5)c4C[C@@]4(O)[C@@H](C2)N(CC2CC2)CC[C@]314 | 2.3 |  |  | 4.8 | 260 nM | 23.8 | 44 nM | 0.17 | 5.90 | 6.63 | 13 | 7.00 | 14% | 11.7% |  |  |  |  |  | 
5 | Oc1ccc2c3c1O[C@H]1c4ncc(-c5ccccc5)cc4C[C@@]4(O)[C@@H](C2)N(CC2CC2)CC[C@]314 | 16 |  | 4.7% | 249 |  | 24.6 |  | 12 | 7.75 | 7.87 | 20 | 9.06 |  |  | 8.47 |  |  |  |  | 
6 | Oc1ccc2c3c1O[C@H]1c4ncccc4C[C@@]4(O)[C@@H](C2)N(CC2CC2)CC[C@]314 | 1.9 |  |  |  |  | 7.08 |  | 4.4 | 8.06 | 8.82 | 11 | 9.11 |  |  |  | 0% | 0% | 37 nM |  | 
7 | Oc1ccc2c3c1O[C@H]1c4nc(-c5ccccc5)ccc4C[C@@]4(O)[C@@H](C2)N(CC2CC2)CC[C@]314 | 6.3 |  |  | 41.1 | 25 nM | 12.4 | 88 nM | 3.5 | 7.74 | 7.96 | 10 | 8.75 |  |  |  |  |  |  |  | 
8 | Oc1ccc2c3c1O[C@H]1c4ncncc4C[C@@]4(O)[C@@H](C2)N(CC2CC2)CC[C@]314 | 1.2 |  |  | 14.4 | 75 nM | 7.52 | 150 nM | 2 | 8.20 | 8.38 | 1.8 | 8.46 |  |  |  |  |  |  |  | 
9 | Oc1ccc2c3c1O[C@H]1c4nc(-c5ccccc5)ncc4C[C@@]4(O)[C@@H](C2)N(CC2CC2)CC[C@]314 | 1.4 |  |  | 14.3 | 75 nM | 34.1 | 30 nM | 0.4 | 7.96 | 7.66 | 0.7 | 7.80 |  |  |  |  |  |  | 8.40 | 
10 | Cc1ncc2c(n1)[C@@H]1Oc3c(O)ccc4c3[C@@]13CCN(CC1CC1)[C@H](C4)[C@]3(O)C2 | 0.3 |  |  | 7.6 | 150 nM |  |  |  | 7.60 | 8.22 | 1.1 | 7.64 |  |  |  |  |  |  |  | 8.52
11 | Oc1ccc2c3c1O[C@H]1c4nc5ccccc5c(-c5ccccc5)c4C[C@@]4(O)[C@@H](C2)N(CC2CC2)CC[C@]314 | 4.2 |  |  |  |  |  |  |  | 6.57 | 6.51 | 3.7 | 7.14 |  |  |  |  |  |  |  | 
12 | Oc1ccc2c3c1OC1c4nccc(-c5ccccc5)c4C[C@@]4(O)[C@@H](C2)N(CC2CC2)CC[C@]314 (some centres undefined) | 2.6 | 14.8% | 31% | 20.5 | 51 nM | 6.21 | 190 nM | 3.7 | 6.58 | 6.72 | 3.6 | 7.14 |  |  |  |  |  |  |  | 
13 | Oc1ccc2c3c1O[C@H]1c4ncc(-c5ccc(Cl)cc5)cc4C[C@@]4(O)[C@@H](C2)N(CC2CC2)CC[C@]314 |  |  | 21% |  |  |  |  |  |  |  |  |  |  |  |  |  |  |  | 6.79 | 
14 | Oc1ccc2c3c1O[C@H]1c4nc(-c5ccccc5)cc(-c5ccccc5)c4C[C@@]4(O)[C@@H](C2)N(CC2CC2)CC[C@]314 | 7.6 |  |  | 21.2 | 49 nM |  |  |  | 5.67 | 6.19 | 25 | 7.07 |  |  |  |  |  |  |  | 
15 | Oc1ccc2c3c1O[C@H]1c4[nH]c5ccccc5c4C[C@@]4(O)[C@@H](C2)N(CC2CC2)CC[C@]314 [NALTRINDOLE] |  | 18% | 16% |  |  |  | 43 nM |  |  |  |  |  |  |  |  |  |  |  |  | 
16 | Cc1cc(-c2ccccc2)c2c(n1)C1Oc3c(O)ccc4c3[C@@]13CCN(CC1CC1)[C@H](C4)[C@]3(O)C2 (some centres undefined) | 1.2 |  |  |  |  |  |  |  | 6.17 | 6.81 | 5.4 | 6.90 |  |  |  |  |  |  | 8.27 | 8.92
